For orientation: Ki means the dissociation constant of the complex between target and ligand, obtained from inhibition or displacement. A lower Ki goes with a stronger hold on the target.

Active and inactive are the calls of the source. No cut-off for these calls is given here.

From ChEMBL document CHEMBL1955756, “Design and synthesis of novel sulfonamide-containing bradykinin hB(2) receptor antagonists. Synthesis and structure-relationships of α,α-tetrahydropyranylglycine” (Bioorg Med Chem, 2012) come the findings set out here.

Test [1] concerns the target T1, B2 bradykinin receptor (Homo sapiens, UniProt P30411).
T1 sequence (P30411 whole entry): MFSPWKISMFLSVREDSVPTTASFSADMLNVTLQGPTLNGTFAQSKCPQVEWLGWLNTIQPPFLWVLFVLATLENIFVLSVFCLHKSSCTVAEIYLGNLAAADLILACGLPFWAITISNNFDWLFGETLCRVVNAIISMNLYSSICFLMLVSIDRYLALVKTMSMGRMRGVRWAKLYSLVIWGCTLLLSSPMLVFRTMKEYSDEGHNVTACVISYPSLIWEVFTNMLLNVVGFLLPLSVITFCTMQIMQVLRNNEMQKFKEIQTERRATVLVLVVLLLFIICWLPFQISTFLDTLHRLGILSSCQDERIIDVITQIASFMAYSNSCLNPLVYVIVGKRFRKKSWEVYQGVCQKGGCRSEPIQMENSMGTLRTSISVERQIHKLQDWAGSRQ
Nature of the test: Displacement of [3H]-Bradykinin from human bradykinin B2 receptor expressed in CHO cells membrane after 60 mins by scintillation counting. In kind it is cell membranes. For orientation: In a radioligand displacement assay an active substance lowers the binding of a labelled ligand.

For test [2], the target named is T1, B2 bradykinin receptor. Nature of the test: Antagonist activity at human bradykinin B2 receptor expressed in dhfr-deficient CHO cells assessed as inhibition of bradykinin-induced inositol monophosphate accumulation preincubated for 15 mins prior bradykinin induction measured after 40 mins by liquid scintillation spectrometry. Type of test: functional, cell-based. The settings on record: read-out: pA2 (converted). The procedure, abridged:
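CHOdhfr-/hB2R cells (1.8×10^5/well) plated overnight at 37 °C, labelled 24 h with myo-[3H]inositol (1 uCi/well). Antagonist pre-incubation 15 min, then BK 1×10^-11 to 1×10^-5 M for 40 min at 37 °C in Hepes pH 7.4 buffer with 25 mM LiCl. IP1 radioactivity by liquid scintillation. Agonist curves fitted for EC50; pA2 = log(CR−1) − log[antagonist].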

Another test deals with T2, B1 bradykinin receptor (Homo sapiens, UniProt P46663).
T2 sequence (P46663 whole entry): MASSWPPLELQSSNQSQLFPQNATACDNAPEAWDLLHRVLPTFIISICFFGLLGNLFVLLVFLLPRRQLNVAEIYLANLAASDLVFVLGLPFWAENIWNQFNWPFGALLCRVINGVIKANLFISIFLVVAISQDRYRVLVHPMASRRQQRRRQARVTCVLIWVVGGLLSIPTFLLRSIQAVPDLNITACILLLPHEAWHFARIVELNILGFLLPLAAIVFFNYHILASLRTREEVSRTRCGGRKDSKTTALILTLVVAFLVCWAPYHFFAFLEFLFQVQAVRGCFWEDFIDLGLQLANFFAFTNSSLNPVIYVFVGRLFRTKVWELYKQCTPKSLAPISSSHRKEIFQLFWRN
The test is described as follows: Displacement of [3H][desArg9]Lys-Bradykinin from human bradykinin B1 receptor expressed in CHO cells. In kind it is cell-based.

A further test deals with Cavia porcellus. Nature of the test: Inhibition of bradykinin-induced bronchoconstriction in anesthetized Dunkin-Hartley guinea pig at […], it 5 mins prior bradykinin-induction for every 30 mins up to 210 mins. Type of test: functional, organism-based. The method, boiled down:
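Anaesthetized male Dunkin Hartley guinea pigs, 350–400 g. Compound given intratracheally, then repeated iv BK challenges (10 nmol/kg) with bronchoconstriction recorded.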

In the case of `Cc1cc(C)c2cccc(OCc3c(Cl)ccc(S(=O)(=O)NC4(C(=O)N5CC[N+](C)(CCCC[N+](C)(C)C)CC5)CCOCC4)c3Cl)c2n1`, the Ki on B2 bradykinin receptor [1] is 0.0794 nM; at B1 bradykinin receptor, over 10000 nM. The Kb at B2 bradykinin receptor [2] is 2 nM.
As to `Cc1cc(C)c2cccc(OCc3c(Cl)ccc(S(=O)(=O)NC4(C(=O)N5CCN(CCC[N+](C)(C)C)CC5)CCOCC4)c3Cl)c2n1`, the values for the inhibition constant Ki at B2 bradykinin receptor [1] and at B1 bradykinin receptor were 0.316 nM and over 10000 nM, respectively.
Take `Cc1cc(C)c2cccc(OCc3c(Cl)ccc(S(=O)(=O)NC4(C(=O)N5CCC(CCC[N+](C)(C)C)CC5)CCOCC4)c3Cl)c2n1`: the Ki is 0.501 nM on B2 bradykinin receptor [1] and over 10000 nM at B1 bradykinin receptor. Moreover, the Kb at B2 bradykinin receptor [2] is 1.58 nM.
The matching figures for `Cc1cc(C)c2cccc(OCc3c(Cl)ccc(S(=O)(=O)NC4(C(=O)N5CCN(C(=O)CCCCN(C)C)CC5)CCOCC4)c3Cl)c2n1`: 0.1 nM, over 10000 nM and 0.437 nM.
The matching figures for `Cc1cc(C)c2cccc(OCc3c(Cl)ccc(S(=O)(=O)NC4(C(=O)N5CCN(C(=O)[C@@H](N)CCCCN)CC5)CCOCC4)c3Cl)c2n1`: 0.1 nM, over 10000 nM and 0.398 nM.
Regarding `Cc1cc(C)c2cccc(OCc3c(Cl)ccc(S(=O)(=O)NC4(C(=O)N5CCN(C(=O)[C@@H](N)CCCCNC(=N)N)CC5)CCOCC4)c3Cl)c2n1`, the figures for the Ki at B2 bradykinin receptor [1] and at B1 bradykinin receptor were 0.0631 nM and over 10000 nM, respectively.
On the same counts, the results for `Cc1cc(C)c2cccc(OCc3c(Cl)ccc(S(=O)(=O)NC4(C(=O)N5CCN(C(=O)[C@@H](N)CCCNC(=N)N)CC5)CCOCC4)c3Cl)c2n1` are 0.126 nM and over 10000 nM.
In the case of `Cc1cc(C)c2cccc(OCc3c(Cl)ccc(S(=O)(=O)NC4(C(=O)N5CCN(C(=O)CCCCCC[N+](C)(C)C)CC5)CCOCC4)c3Cl)c2n1`, the Ki was 0.2 nM at B2 bradykinin receptor [1] and over 10000 nM at B1 bradykinin receptor. Moreover, on B2 bradykinin receptor [2], the Kb was 1.26 nM.
As for `Cc1cc(C)c2cccc(OCc3c(Cl)ccc(S(=O)(=O)NC4(C(=O)N5CCN(C(=O)CCCCC[N+](C)(C)C)CC5)CCOCC4)c3Cl)c2n1`, the Ki at B2 bradykinin receptor [1] was 0.126 nM; on B1 bradykinin receptor, over 10000 nM. Moreover, the Kb at B2 bradykinin receptor [2] is 0.794 nM.
The matching figures for `Cc1cc(C)c2cccc(OCc3c(Cl)ccc(S(=O)(=O)NC4(C(=O)N5CCN(C(=O)CCCCN)CC5)CCOCC4)c3Cl)c2n1`: 0.0794 nM, over 10000 nM and 0.479 nM.
With `Cc1cc(C)c2cccc(OCc3c(Cl)ccc(S(=O)(=O)NC4(C(=O)N5CC[N+]6(CC5)CC[N+](C)(C)CC6)CCOCC4)c3Cl)c2n1`, the Ki is 0.251 nM on B2 bradykinin receptor [1] and over 10000 nM at B1 bradykinin receptor. On B2 bradykinin receptor [2], the Kb is 5.01 nM.
On to `Cc1cc(C)c2cccc(OCc3c(Cl)ccc(S(=O)(=O)NC4(C(=O)N5CCC(CNCC[N+](C)(C)C)CC5)CCOCC4)c3Cl)c2n1`, for which the inhibition constant (Ki) at B2 bradykinin receptor [1] is 0.2 nM; at B1 bradykinin receptor it was over 10000 nM. Besides, at B2 bradykinin receptor [2], the Kb is 2.51 nM.
`Cc1cc(C)c2cccc(OCc3c(Cl)ccc(S(=O)(=O)NC4(C(=O)N5CCN(C(=O)[C@@H](N)CCCN(C)C)CC5)CCOCC4)c3Cl)c2n1`: the Ki on B2 bradykinin receptor [1] was 0.0501 nM; on B1 bradykinin receptor it was over 10000 nM. Moreover, at B2 bradykinin receptor [2], the Kb is 0.123 nM.
Take `Cc1cc(C)c2cccc(OCc3c(Cl)ccc(S(=O)(=O)NC4(C(=O)N5CC[N+](C)(CCC[N+](C)(C)C)CC5)CCOCC4)c3Cl)c2n1`: the Ki was 0.1 nM on B2 bradykinin receptor [1] and over 10000 nM at B1 bradykinin receptor. In addition, at B2 bradykinin receptor [2], the Kb is 1 nM.
On the same counts, the results for `Cc1cc(C)c2cccc(OCc3c(Cl)ccc(S(=O)(=O)NC4(C(=O)N5CCC(C[N+](C)(C)C)CC5)CCOCC4)c3Cl)c2n1` are 0.398 nM, over 10000 nM and 5.01 nM.
On the same counts, the results for `Cc1cc(C)c2cccc(OCc3c(Cl)ccc(S(=O)(=O)NC4(C(=O)N5CC[N+]6(CCCC6)CC5)CCOCC4)c3Cl)c2n1` are 0.631 nM, over 10000 nM and 3.16 nM.
As for `Cc1cc(C)c2cccc(OCc3c(Cl)ccc(S(=O)(=O)NC4(C(=O)N5CCN(CC[N+](C)(C)C)CC5)CCOCC4)c3Cl)c2n1`, the figures for the Ki at B2 bradykinin receptor [1] and at B1 bradykinin receptor were 0.794 nM and over 10000 nM, respectively.
As to `Cc1cc(C)c2cccc(OCc3c(Cl)ccc(S(=O)(=O)NC4(C(=O)N5CCN(C(=O)CCC[N+](C)(C)C)CC5)CCOCC4)c3Cl)c2n1`, the Ki was 0.126 nM on B2 bradykinin receptor [1] and over 10000 nM on B1 bradykinin receptor. For the same compound, at B2 bradykinin receptor [2], the Kb is 0.794 nM.
Regarding `Cc1cc(C)c2cccc(OCc3c(Cl)ccc(S(=O)(=O)NC4(C(=O)N5CC[N+]6(CCN(C)CC6)CC5)CCOCC4)c3Cl)c2n1`, the Ki at B2 bradykinin receptor [1] was 1 nM; on B1 bradykinin receptor, over 10000 nM. Besides, the Kb on B2 bradykinin receptor [2] is 1.58 nM.
In the case of `Cc1cc(C)c2cccc(OCc3c(Cl)ccc(S(=O)(=O)NC4(C(=O)N5CCC(CC[N+](C)(C)C)CC5)CCOCC4)c3Cl)c2n1`, the Ki at B2 bradykinin receptor [1] was 0.794 nM; at B1 bradykinin receptor it was over 10000 nM. Besides, the Kb at B2 bradykinin receptor [2] is 3.98 nM.
The matching figures for `Cc1cc(C)c2cccc(OCc3c(Cl)ccc(S(=O)(=O)NC4(C(=O)N5CCN(C(=O)C[N+](C)(C)C)CC5)CCOCC4)c3Cl)c2n1`: 0.0794 nM, over 10000 nM and 0.794 nM.
On the same counts, the results for `Cc1cc(C)c2cccc(OCc3c(Cl)ccc(S(=O)(=O)NC4(C(=O)N5CCC(CNCCC[N+](C)(C)C)CC5)CCOCC4)c3Cl)c2n1` are 0.158 nM, over 10000 nM and 2.51 nM.
As for `Cc1cc(C)c2cccc(OCc3c(Cl)ccc(S(=O)(=O)NC4(C(=O)N5CC[N+](C)(CCCCCC[N+](C)(C)C)CC5)CCOCC4)c3Cl)c2n1`, the figures for the Ki on B2 bradykinin receptor [1] and at B1 bradykinin receptor were 0.0398 nM and over 10000 nM, respectively. On B2 bradykinin receptor [2], the Kb is 3.16 nM.
The matching figures for `Cc1cc(C)c2cccc(OCc3c(Cl)ccc(S(=O)(=O)NC4(C(=O)N5CC[N+](C)(CC[N+](C)(C)C)CC5)CCOCC4)c3Cl)c2n1`: 0.251 nM, over 10000 nM and 3.16 nM.
With `Cc1cc(C)c2cccc(OCc3c(Cl)ccc(S(=O)(=O)NC4(C(=O)N5CCN(C(=O)[C@@H](N)CCCCN(C)C)CC5)CCOCC4)c3Cl)c2n1`, the Ki was 0.0631 nM on B2 bradykinin receptor [1] and over 10000 nM on B1 bradykinin receptor.
On to `Cc1cc(C)c2cccc(OCc3c(Cl)ccc(S(=O)(=O)NC4(C(=O)N5CCN(C(=O)[C@@H](N)CCCC[N+](C)(C)C)CC5)CCOCC4)c3Cl)c2n1`, for which the Ki on B2 bradykinin receptor [1] was 0.251 nM; on B1 bradykinin receptor, over 10000 nM. Besides, the Kb on B2 bradykinin receptor [2] was 0.398 nM.
On the same counts, the results for `Cc1cc(C)c2cccc(OCc3c(Cl)ccc(S(=O)(=O)NC4(C(=O)N5CCC(CNCCCC[N+](C)(C)C)CC5)CCOCC4)c3Cl)c2n1` are 0.0501 nM, over 10000 nM and 2.51 nM.
The matching figures for `Cc1cc(C)c2cccc(OCc3c(Cl)ccc(S(=O)(=O)NC4(C(=O)N5CCN(CCCCCC[N+](C)(C)C)CC5)CCOCC4)c3Cl)c2n1`: 0.0631 nM, over 10000 nM and 0.794 nM.
As for `Cc1cc(C)c2cccc(OCc3c(Cl)ccc(S(=O)(=O)NC4(C(=O)N5CCN(C(=O)[C@@H](N)CCC[N+](C)(C)C)CC5)CCOCC4)c3Cl)c2n1` [FASITIBANT], the inhibition entry in the test with Cavia porcellus is “Active”. Further, the inhibition constant Ki on B1 bradykinin receptor was over 10000 nM.
Turning to `Cc1cc(C)c2cccc(OCc3c(Cl)ccc(S(=O)(=O)NC4(C(=O)N5CC[N+](C)(CCCCC[N+](C)(C)C)CC5)CCOCC4)c3Cl)c2n1`, the inhibition constant Ki is 0.0501 nM at B2 bradykinin receptor [1] and over 10000 nM at B1 bradykinin receptor. Besides, the Kb on B2 bradykinin receptor [2] was 2.51 nM.
The matching figures for `Cc1cc(C)c2cccc(OCc3c(Cl)ccc(S(=O)(=O)NC4(C(=O)N5CCN(C(=O)[C@@H](N)CCCN)CC5)CCOCC4)c3Cl)c2n1`: 0.0501 nM, over 10000 nM and 0.724 nM.
